Assays:
Assay type in all cases: functional
Pseudomonas aeruginosa = assay: Antimicrobial activity against Pseudomonas aeruginosa ATCC 27853 assessed as reduction in microbial growth measured after 20 hrs by CLSI based broth microdilution method
How it was run: (§1)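 Broth microdilution per CLSI in cation-adjusted Mueller-Hinton broth. Two-fold serial dilutions from 256 to 0.25 μg/mL, inoculum about 5 × 10⁵ CFU/mL. Read after 20 h at 37 °C. MIC is the lowest concentration with no visible growth. Run in duplicate.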

Staphylococcus aureus [1] = assay: Antimicrobial activity against Staphylococcus aureus ATCC 25923 assessed as reduction in microbial growth measured after 20 hrs by CLSI based broth microdilution method; how it was run: as §1
Staphylococcus aureus [2] = assay: Antimicrobial activity against Staphylococcus aureus ATCC 29213 assessed as reduction in microbial growth measured after 20 hrs by CLSI based broth microdilution method; how it was run: as §1
Escherichia coli = assay: Antimicrobial activity against Escherichia coli ATCC 25922 assessed as reduction in microbial growth measured after 20 hrs by CLSI based broth microdilution method; how it was run: as §1
Acinetobacter baumannii = assay: Antimicrobial activity against Acinetobacter baumannii ATCC 19606 assessed as reduction in microbial growth measured after 20 hrs by CLSI based broth microdilution method; how it was run: as §1
Enterococcus faecalis = assay: Antimicrobial activity against Enterococcus faecalis ATCC 19433 assessed as reduction in microbial growth measured after 20 hrs by CLSI based broth microdilution method; how it was run: as §1
Enterobacter cloacae = assay: Antimicrobial activity against Enterobacter cloacae ATCC 13047 assessed as reduction in microbial growth measured after 20 hrs by CLSI based broth microdilution method; how it was run: as §1
Klebsiella pneumoniae = assay: Antimicrobial activity against Klebsiella pneumoniae ATCC 700603 assessed as reduction in microbial growth measured after 20 hrs by CLSI based broth microdilution method; how it was run: as §1
Streptococcus pneumoniae = assay: Antimicrobial activity against Streptococcus pneumoniae ATCC 49619 assessed as reduction in microbial growth measured after 20 hrs by CLSI based broth microdilution method

SMILES	MIC (Pseudomonas aeruginosa)	MIC (Staphylococcus aureus [1])	MIC (Staphylococcus aureus [2])	MIC (Escherichia coli)	MIC (Acinetobacter baumannii)	MIC (Enterococcus faecalis)	MIC (Enterobacter cloacae)	MIC (Klebsiella pneumoniae)	MIC (Streptococcus pneumoniae)
OC(CNCCNc1nccc(C(F)(F)F)n1)COc1ccccc1 (centres undefined)	> 256 mg/L	> 256 mg/L	> 256 mg/L	> 256 mg/L	> 256 mg/L	> 256 mg/L	> 256 mg/L	> 256 mg/L	128 mg/L
O=[N+]([O-])c1ccc(OCC(O)CNCCNc2ncccc2C(F)(F)F)cc1 (centres undefined)	> 256 mg/L	128 mg/L	128 mg/L	> 256 mg/L	> 256 mg/L	256 mg/L	> 256 mg/L	> 256 mg/L	64 mg/L
OC(CNCCNc1ccccc1C(F)(F)F)COCc1cccc(C(F)(F)F)c1.OC(CNCCNc1ccccc1C(F)(F)F)COCc1cccc(C(F)(F)F)c1 (centres undefined)	> 256 mg/L	> 256 mg/L	128 mg/L	> 256 mg/L	> 256 mg/L	> 256 mg/L	> 256 mg/L	> 256 mg/L	128 mg/L
OC(CNCCNc1ccc(C(F)(F)F)cn1)COCc1ccccc1C(F)(F)F (centres undefined)	> 256 mg/L	64 mg/L	64 mg/L	128 mg/L	128 mg/L	128 mg/L	128 mg/L	> 256 mg/L	64 mg/L
O=[N+]([O-])c1ccc(OCC(O)CNCCNc2cccc(C(F)(F)F)n2)cc1 (centres undefined)	> 256 mg/L	128 mg/L	64 mg/L	256 mg/L	256 mg/L	128 mg/L	256 mg/L	> 256 mg/L	32 mg/L
OC(CNCCSc1ccccc1C(F)(F)F)COc1ccc(C(F)(F)F)cc1 (centres undefined)	> 256 mg/L	16 mg/L	8 mg/L	16 mg/L	32 mg/L	8 mg/L	128 mg/L	> 256 mg/L	4 mg/L
O=[N+]([O-])c1ccc(NCCNCC(O)COCc2ccc(C(F)(F)F)cc2)nc1 (centres undefined)	> 256 mg/L	128 mg/L	64 mg/L	128 mg/L	128 mg/L	128 mg/L	128 mg/L	256 mg/L	64 mg/L
O=[N+]([O-])c1ccc(OCC(O)CNCCNc2cc(C(F)(F)F)ccn2)cc1 (centres undefined)	> 256 mg/L	128 mg/L	128 mg/L	> 256 mg/L	> 256 mg/L	128 mg/L	256 mg/L	> 256 mg/L	64 mg/L
OC(CNCCNc1nccc(C(F)(F)F)n1)COc1ccc(F)c(F)c1 (centres undefined)	> 256 mg/L	256 mg/L	256 mg/L	128 mg/L	256 mg/L	256 mg/L	256 mg/L	> 256 mg/L	64 mg/L
OC(CNCCNc1ccccc1C(F)(F)F)COCc1ccccc1C(F)(F)F (centres undefined)	> 256 mg/L	> 256 mg/L	128 mg/L	> 256 mg/L	> 256 mg/L	> 256 mg/L	> 256 mg/L	> 256 mg/L	128 mg/L
OC(CNCCNc1ccc(C(F)(F)F)cn1)COCc1ccc(C(F)(F)F)cc1 (centres undefined)	> 256 mg/L	32 mg/L	32 mg/L	128 mg/L	64 mg/L	32 mg/L	128 mg/L	> 256 mg/L	16 mg/L
OC(CNCCNc1ccc(-c2ccccc2)cc1)COc1ccc(C(F)(F)F)cc1 (centres undefined)	> 256 mg/L	> 256 mg/L	> 256 mg/L	> 256 mg/L	> 256 mg/L	> 256 mg/L	> 256 mg/L	> 256 mg/L	> 256 mg/L
O=[N+]([O-])c1ccccc1NCCNCC(O)COc1ccc(C(F)(F)F)cc1 (centres undefined)	> 256 mg/L	128 mg/L	128 mg/L	> 256 mg/L	> 256 mg/L	128 mg/L	128 mg/L	> 256 mg/L	32 mg/L
O=[N+]([O-])c1ccc(OCC(O)CNCCNc2ncccn2)cc1 (centres undefined)	> 256 mg/L	> 256 mg/L	> 256 mg/L	> 256 mg/L	> 256 mg/L	> 256 mg/L	> 256 mg/L	> 256 mg/L	> 256 mg/L
O=[N+]([O-])c1ccc(OCC(O)CNCCNc2ccc(F)cn2)cc1 (centres undefined)	> 256 mg/L	> 256 mg/L	> 256 mg/L	> 256 mg/L	> 256 mg/L	> 256 mg/L	> 256 mg/L	> 256 mg/L	> 256 mg/L
OC(CNCCNc1ccc(C(F)(F)F)cn1)COCc1cccc(C(F)(F)F)c1 (centres undefined)	> 256 mg/L	64 mg/L	32 mg/L	64 mg/L	128 mg/L	64 mg/L	256 mg/L	> 256 mg/L	32 mg/L

SMILES	MIC (Pseudomonas aeruginosa)	MIC (Staphylococcus aureus [1])	MIC (Staphylococcus aureus [2])	MIC (Escherichia coli)	MIC (Acinetobacter baumannii)	MIC (Enterococcus faecalis)	MIC (Enterobacter cloacae)	MIC (Klebsiella pneumoniae)	MIC (Streptococcus pneumoniae)
COC(=O)c1ccc(OCC(O)CNCCNc2nccc(C(F)(F)F)n2)cc1 (centres undefined)	> 256 mg/L	> 256 mg/L	> 256 mg/L	> 256 mg/L	> 256 mg/L	> 256 mg/L	> 256 mg/L	> 256 mg/L	256 mg/L
COc1ccc(OCC(O)CNCCNc2nccc(C(F)(F)F)n2)cc1 (centres undefined)	> 256 mg/L	> 256 mg/L	> 256 mg/L	> 256 mg/L	> 256 mg/L	> 256 mg/L	> 256 mg/L	> 256 mg/L	256 mg/L
O=[N+]([O-])c1ccc(OCC(O)CNCCNc2ccccc2C(F)(F)F)cc1 (centres undefined)	> 256 mg/L	64 mg/L	64 mg/L	128 mg/L	128 mg/L	128 mg/L	128 mg/L	> 256 mg/L	64 mg/L
OC(CNCCNc1cccc(C(F)(F)F)c1)COc1ccc(C(F)(F)F)cc1 (centres undefined)	> 256 mg/L	> 256 mg/L	> 256 mg/L	> 256 mg/L	> 256 mg/L	> 256 mg/L	> 256 mg/L	> 256 mg/L	> 256 mg/L
N#Cc1ccc(OCC(O)CNCCNc2ccccc2C(F)(F)F)cc1 (centres undefined)	> 256 mg/L	> 256 mg/L	128 mg/L	> 256 mg/L	> 256 mg/L	> 256 mg/L	> 256 mg/L	> 256 mg/L	128 mg/L
OC(CNCCNc1ccccc1C(F)(F)F)COCc1ccc(C(F)(F)F)cc1 (centres undefined)	> 256 mg/L	64 mg/L	64 mg/L	64 mg/L	64 mg/L	64 mg/L	128 mg/L	> 256 mg/L	32 mg/L
OC(CNCCNc1ccccc1C(F)(F)F)COc1cccc(C(F)(F)F)c1 (centres undefined)	> 256 mg/L	32 mg/L	32 mg/L	32 mg/L	32 mg/L	16 mg/L	32 mg/L	> 256 mg/L	16 mg/L
O=S(=O)(NCCNCC(O)COc1ccc(C(F)(F)F)cc1)c1ccccc1C(F)(F)F (centres undefined)	> 256 mg/L	64 mg/L	64 mg/L	64 mg/L	64 mg/L	64 mg/L	128 mg/L	> 256 mg/L	32 mg/L
OC(CNCCNc1nccc(C(F)(F)F)n1)COc1ccc(C(F)(F)F)cc1 (centres undefined)	> 256 mg/L	64 mg/L	64 mg/L	> 256 mg/L	128 mg/L	64 mg/L	> 256 mg/L	> 256 mg/L	32 mg/L
OC(CNCCNc1ccccc1C(F)(F)F)COc1ccccc1C(F)(F)F (centres undefined)	> 256 mg/L	64 mg/L	32 mg/L	64 mg/L	64 mg/L	32 mg/L	64 mg/L	> 256 mg/L	32 mg/L
O=[N+]([O-])c1ccc(OCC(O)CNCCNc2ccc(C(F)(F)F)cn2)cc1 (centres undefined)	> 256 mg/L	32 mg/L	32 mg/L	128 mg/L	128 mg/L	128 mg/L	128 mg/L	> 256 mg/L	64 mg/L
O=[N+]([O-])c1ccc(OCC(O)CNCCNc2nccc(C(F)(F)F)n2)cc1 (centres undefined)	> 256 mg/L	256 mg/L	128 mg/L	> 256 mg/L	> 256 mg/L	256 mg/L	> 256 mg/L	> 256 mg/L	128 mg/L
OC(CNCCNc1nccc(C(F)(F)F)n1)COc1ccc(F)cc1 (centres undefined)	> 256 mg/L	> 256 mg/L	256 mg/L	> 256 mg/L	> 256 mg/L	> 256 mg/L	> 256 mg/L	> 256 mg/L	128 mg/L
OC(CNCCNc1ccc(C(F)(F)F)cn1)CSCc1ccc(C(F)(F)F)cc1 (centres undefined)	> 256 mg/L	16 mg/L	8 mg/L	32 mg/L	32 mg/L	32 mg/L	64 mg/L	> 256 mg/L	16 mg/L
OC(CNCCNc1ccc(C(F)(F)F)cc1)COc1ccc(C(F)(F)F)cc1 (centres undefined)	> 256 mg/L	64 mg/L	32 mg/L	128 mg/L	256 mg/L	32 mg/L	256 mg/L	> 256 mg/L	8 mg/L

Reference: ChEMBL document CHEMBL6071151, “Discovery of Inhibitors Targeting Protein-Protein Interaction between Bacterial RNA Polymerase and NusG as Novel Antimicrobials” (J Med Chem, 2024)
